Our source for the IC50, CC50 and Ki values is ChEMBL document CHEMBL1146139, “Design and synthesis of novel HIV-1 protease inhibitors incorporating oxyindoles as the P2'-ligands” (Bioorg Med Chem Lett, 2006).

Experiment [1] has as its system MT2. Nature of the experiment: Antiviral activity against HIV1 IIIB strain in MT2 cells. It counts as functional, cell-based. In outline: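 IC50 from inhibition of HIV-1 IIIb-induced cytopathogenicity in MT-2 cells. Assays run in duplicate; values are means of two or three determinations.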
The subject of experiment [2] is MT2. The experiment can be described thus: Cytotoxicity against MT2 cells. It counts as functional. The settings on record: Homo sapiens.
In experiment [3] the target is Human immunodeficiency virus type 1 protease (Human immunodeficiency virus 1, UniProt Q72874). Nature of the experiment: Inhibitory activity against HIV protease. In a few lines: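 Enzyme inhibition constants measured against HIV-1 protease following a previously published protocol. Values are means of two determinations.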

A value given as a limit tells only on which side of the number the result lay.

The molecule `CC(C)(C)NC(=O)[C@@H]1C[C@@H]2CCCC[C@@H]2CN1C[C@@H](O)[C@H](Cc1ccccc1)NC(=O)[C@H](CC(N)=O)NC(=O)c1ccc2ccccc2n1` [SAQUINAVIR] returned a 50% inhibitory concentration (IC50) in experiment [1] (Homo sapiens, IIIB, MT2) of 5 nM. Besides, the CC50 in experiment [2] was greater than 10000 nM. For `C=CCC1(N(CC(C)C)C[C@@H](O)[C@H](Cc2ccccc2)NC(=O)O[C@H]2CO[C@H]3OCC[C@H]32)C(=O)Nc2ccccc21` (stereo in doubt; 14b), in experiment [3], the Ki was 7 nM. Take `CC(C)CCN(C[C@@H](O)[C@H](Cc1ccccc1)NC(=O)O[C@H]1CO[C@H]2OCC[C@H]21)C1(C)C(=O)Nc2ccccc21` (stereo partly specified): the Ki in experiment [3] came to 7 nM.

`COc1ccc2c(c1)C(C)(N(CC(C)C)C[C@@H](O)[C@H](Cc1ccccc1)NC(=O)O[C@H]1CO[C@H]3OCC[C@H]31)C(=O)N2` (stereo in doubt; 15b): in experiment [3], the Ki amounted to 130 nM. On the same count and under the same terms, with `O=C(N[C@@H](Cc1ccccc1)[C@H](O)CN1CCCCC12C(=O)Nc1ccccc12)O[C@H]1CO[C@H]2OCC[C@H]21` (stereo partly specified) the figure was greater than 1000 nM; with `O=C(N[C@@H](Cc1ccccc1)[C@H](O)CN1CC=CCCC12C(=O)Nc1ccccc12)O[C@H]1CO[C@H]2OCC[C@H]21` (stereo partly specified), greater than 1000 nM.

Regarding `CC(C)CN(C[C@@H](O)[C@H](Cc1ccccc1)NC(=O)O[C@H]1CO[C@H]2OCC[C@H]21)C1(C)C(=O)N(C)c2ccccc21` (stereo in doubt; 16b), the Ki in experiment [3] amounted to 60 nM. Same read-out and setting: with `O=C(N[C@@H](Cc1ccccc1)[C@H](O)CN1CC=CCC12C(=O)Nc1ccccc12)O[C@H]1CO[C@H]2OCC[C@H]21` (stereo partly specified) the figure was 126 nM; with `CC1(N(Cc2ccccc2)C[C@@H](O)[C@H](Cc2ccccc2)NC(=O)O[C@H]2CO[C@H]3OCC[C@H]32)C(=O)Nc2ccccc21` (stereo partly specified), 26 nM. Same read-out and setting: with `CC(C)CN(C[C@@H](O)[C@H](Cc1ccccc1)NC(=O)O[C@H]1CO[C@H]2OCC[C@H]21)C1(C)C(=O)N(C)c2ccccc21` (stereo in doubt; 16a) the figure was 42 nM; with `C=CCCC1(N(CC=C)C[C@@H](O)[C@H](Cc2ccccc2)NC(=O)O[C@H]2CO[C@H]3OCC[C@H]32)C(=O)Nc2ccccc21` (stereo partly specified), 47 nM. `CC(C)CN(C[C@@H](O)[C@H](Cc1ccccc1)NC(=O)O[C@H]1CO[C@H]2OCC[C@H]21)C1(C)C(=O)Nc2ccccc21` (stereo in doubt; 3b) yielded a Ki in experiment [3] of 3 nM. The same molecule registered a half-maximal inhibitory concentration (IC50) in experiment [1] (mt2) of 480 nM. Take `CC(C)CN(C[C@@H](O)[C@H](Cc1ccccc1)NC(=O)O[C@H]1CO[C@H]2OCC[C@H]21)C1(C)C(=O)Nc2ccccc21` (stereo in doubt; 3a): the Ki in experiment [3] worked out at 6 nM. The IC50 in experiment [1] (Homo sapiens, IIIB, MT2) is 300 nM. Also, in experiment [2], the CC50 was greater than 10000 nM. Turning to `O=C(N[C@@H](Cc1ccccc1)[C@H](O)CN1CCCCCC12C(=O)Nc1ccccc12)O[C@H]1CO[C@H]2OCC[C@H]21` (stereo partly specified), in experiment [3], the inhibitory constant (Ki) is greater than 1000 nM. The same measure, in the same setting: with `C=CCN(C[C@@H](O)[C@H](Cc1ccccc1)NC(=O)O[C@H]1CO[C@H]2OCC[C@H]21)C1(CC=C)C(=O)Nc2ccccc21` (stereo partly specified) the figure was 5 nM. In the case of `C=CCC1(N(CC(C)C)C[C@@H](O)[C@H](Cc2ccccc2)NC(=O)O[C@H]2CO[C@H]3OCC[C@H]32)C(=O)Nc2ccccc21` (stereo in doubt; 14a), the Ki in experiment [3] is 2 nM.

In turn, `COc1ccc2c(c1)C(C)(N(CC(C)C)C[C@@H](O)[C@H](Cc1ccccc1)NC(=O)O[C@H]1CO[C@H]3OCC[C@H]31)C(=O)N2` (stereo in doubt; 15a) yielded a Ki in experiment [3] of 102 nM.

Broadly, the IC50 is the midpoint of a concentration-inhibition curve. In general, CC50 refers to the concentration giving 50% cytotoxicity. The Ki is the equilibrium dissociation constant of an inhibitor or competing ligand from its target.
